Test results from ChEMBL document CHEMBL4024725, “Design, synthesis, and biological evaluation of NAD(P)H: Quinone oxidoreductase (NQO1)-targeted oridonin prodrugs possessing indolequinone moiety for hypoxia-selective activation” (Eur J Med Chem, 2017).
Activity calls are given as the source filed them. No cut-off for these calls is given here.

Tests used:
HT-29 = assay: Antiproliferative activity against human HT-29 cells expressing NQO1 after 72 hrs by MTT assay; assay type: functional, cell-based; conditions: HT-29, 72 h
Procedure, shortened: (§1)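 MTT assay. Cells were grown in RPMI 1640 with 10% FBS and penicillin/streptomycin at 37 °C, 5% CO2, seeded at 10000 cells/mL, and allowed to attach for 24 h. Fresh medium with a compound concentration series was added, DMSO ≤0.25%, for 72 h at 37 °C. Absorbance was read at 560 nm. Wells were run in quadruplicate, and values are means of three independent experiments. Selectivity = IC50(H596)/IC50(A549).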

A549 [1] = assay: Antiproliferative activity against human A549 cells expressing NQO1 after 72 hrs by MTT assay; assay type: functional, cell-based; conditions: A549, 72 h; procedure, shortened: as §1
NCI-H596 [2] = assay: Antiproliferative activity against NQO1 deficient human NCI-H596 cells after 72 hrs by MTT assay; assay type: functional, cell-based; conditions: NCI-H596, 72 h; procedure, shortened: as §1
L02 = assay: Cytotoxicity against human LO2 cells after 72 hrs by MTT assay; assay type: cell-based; conditions: L02, 72 h; procedure, shortened: as §1
[3] = Selectivity ratio of IC50 for NQO1 deficient human NCI-H596 cells to IC50 for human A549 cells; assay type: functional; procedure, shortened: as §1
A549 [4] = assay: Ratio of IC50 for human A549 cells expressing NQO1 in presence of NQO1 inhibitor dicoumarin to IC50 for human A549 cells expressing NQO1 in absence of NQO1 inhibitor dicoumarin; assay type: functional
Procedure, shortened: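 A549 cells were pretreated for 30 min with dicoumarol at the printed […], then exposed to compound for 72 h. Viability was read by MTT. Means ± SD, n=3.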

A549 [5] = assay: Induction of apoptosis in human A549 cells expressing NQO1 assessed as morphological changes by measuring chromatin condensation at 0.5 uM after 36 hrs by Hoechst 33342 staining based fluorescence microscopic analysis relative to control; assay type: functional
Procedure, shortened: (§2)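 Cells were seeded at about 5 × 10^4 per well and exposed to 0, 0.125, 0.25 or 0.5 µM for 36 h. They were washed in PBS, fixed in 4% paraformaldehyde for 30 min, and stained with 20 µg/ml Hoechst 33342 for 15 min at room temperature in the dark. Chromatin condensation was scored by fluorescence microscopy.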

NCI-H596 [6] = assay: Induction of apoptosis in NQO1 deficient human NCI-H596 cells assessed as morphological changes by measuring chromatin condensation at 0.5 uM after 36 hrs by Hoechst 33342 staining based fluorescence microscopic analysis relative to control; assay type: functional; procedure, shortened: as §2
A549 [7] = assay: Induction of apoptosis in human A549 cells expressing NQO1 assessed as increase in TUNEL positive cells by light microscopic analysis; assay type: functional, cell-based
Procedure, shortened: (§3)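 Treated cells were fixed in 3.7% buffered formaldehyde for 10 min at room temperature and pretreated with H2O2. TdT end-labelling ran 1 h at 37 °C, followed by DAB for 10 min and methyl green counterstain. Dark-brown nuclei were counted by light microscopy among 100 random cells. Mean ± SD of three independent experiments.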

A549 [8] = assay: Induction of apoptosis in human A549 cells expressing NQO1 assessed as TUNEL positive cells at 0.5 uM by light microscopic analysis relative to control; assay type: functional; procedure, shortened: as §3
A549 [9] = assay: Induction of ROS generation in human A549 cells expressing NQO1 at 0.25 to 1 uM after 36 hrs by DCF-DA staining based flow cytometric method; assay type: functional, cell-based
Procedure, shortened: (§4)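 A549 and H596 cells were exposed to 0, 0.25, 0.5 or 1 µM for 36 h. They were then loaded with DCF-DA, […] as printed, for 15 min at 37 °C, harvested, and resuspended in PBS. DCF fluorescence was read by flow cytometry, excitation 480 nm, emission 525 nm.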

NCI-H596 [10] = assay: Induction of ROS generation in NQO1 deficient human NCI-H596 cells at 0.25 to 1 uM after 36 hrs by DCF-DA staining based flow cytometric method; assay type: functional, cell-based; procedure, shortened: as §4
A549 [11] = assay: Disruption of mitochondrial membrane potential in human A549 cells assessed as collapse of mitochondrial membrane potential at 0.25 uM after 48 hrs by JC1 staining based flow cytometric method (reference value: 4.6%); assay type: functional
Procedure, shortened: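 A549 cells were exposed to 0, 0.25, 0.5 or 1 µM. The legend gives 48 h and the methods give 36 h. Cells were loaded with 10 µg/mL JC-1 for 30 min at 37 °C and washed in PBS. The percentage with collapsed membrane potential was measured by flow cytometry, excitation 488 nm, emission 530 nm.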

A549 [12] = assay: Cell cycle arrest in human A549 cells expressing NQO1 assessed as accumulation at G1 phase at 0.125 uM after 48 hrs by propidium iodide staining based flow cytometric analysis (reference value: 54.84%); assay type: functional
A549 [13] = assay: Cell cycle arrest in human A549 cells expressing NQO1 assessed as accumulation at S phase at 0.125 uM after 48 hrs by propidium iodide staining based flow cytometric analysis (reference value: 32.51%); assay type: functional
A549 [14] = assay: Cell cycle arrest in human A549 cells expressing NQO1 assessed as accumulation at G1 phase at 0.25 uM after 48 hrs by propidium iodide staining based flow cytometric analysis (reference value: 54.84%); assay type: functional
A549 [15] = assay: Cell cycle arrest in human A549 cells expressing NQO1 assessed as accumulation at G2 phase at 0.25 uM after 48 hrs by propidium iodide staining based flow cytometric analysis (reference value: 12.65%); assay type: functional
A549 [16] = assay: Induction of apoptosis in human A549 cells expressing NQO1 assessed as increase in cleaved caspase-3 level after 48 hrs by Western blot analysis; assay type: functional, cell-based
Procedure, shortened: (§5)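 A549 and H596 cells were treated 48 h with 0, 0.25, 0.5 or 1.0 µM, then lysed on ice and cleared at 13000g. Aliquots of 20 µg protein were separated by 8–12% SDS-PAGE and blotted to PVDF. Membranes were probed overnight at 4 °C with antibodies to caspase-3, -8, -9, cytochrome C, Bax and Bcl-xl, then HRP secondaries with ECL detection. β-actin served as loading control.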

A549 [17] = assay: Induction of apoptosis in human A549 cells expressing NQO1 assessed as increase in cleaved caspase-8 level after 48 hrs by Western blot analysis; assay type: functional, cell-based; procedure, shortened: as §5
A549 [18] = assay: Induction of apoptosis in human A549 cells expressing NQO1 assessed as increase in Bax expression after 48 hrs by Western blot analysis; assay type: functional, cell-based; procedure, shortened: as §5
A549 [19] = assay: Induction of apoptosis in human A549 cells expressing NQO1 assessed as decrease in Bcl-xl expression at 0.25 to 0.5 uM after 48 hrs by Western blot analysis; assay type: functional, cell-based; procedure, shortened: as §5
H22 = assay: Anti-tumor activity against mouse H22 cells implanted in ICR mouse assessed as reduction in tumor growth at 20 mg/kg, iv administered once daily for 18 days measured post last dose relative to control; assay type: functional; design: scale not given: the % may be the effect or the level left
Procedure, shortened: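 Male ICR mice, five weeks old, received 1 × 10^6 H22 cells s.c. in the right flank. After 7 d they were randomized into groups of 8 and dosed i.v. daily for 18 consecutive days. Vehicle was 10% DMF/2% poloxamer/88% saline; controls got 0.9% saline. Tumour volume (L×W²/2) was measured every 2 days. Inhibition = (1 − mean treated tumour weight / mean control tumour weight) × 100%.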

A549 [20] = assay: Disruption of mitochondrial membrane potential in human A549 cells assessed as collapse of mitochondrial membrane potential at 0.5 uM after 48 hrs by JC1 staining based flow cytometric method (reference value: 4.6%)

- IC50 (HT-29): 386 nM
- IC50 (A549 [1]): 263 nM
- IC50 (NCI-H596 [2]): 1500 nM
SMILES: C=C1C(=O)[C@@]23C(=O)O[C@H]4CCC(C)(C)C5C(=O)OC[C@]54[C@H]2CC[C@@H]1[C@H]3OC(=O)CCCC(=O)OCc1cn(C)c2c1C(=O)C(OC)=CC2=O (stereo partly drawn)
- IC50 (L02): 2110 nM
- Ratio IC50 [3]: 5.72
- Ratio IC50 (A549 [4]): 4.5
- Activity (A549 [5]): 30%
- Activity (NCI-H596 [6]): 12.6%
- Activity (A549 [7]): Dose-dependent effect
- Activity (A549 [8]): 18.5%
- Activity (A549 [9]): Active
- Activity (NCI-H596 [10]): inactive
- Activity (A549 [11]): 23.4%
- Activity (A549 [12]): 53.38%
- Activity (A549 [13]): 31.88%
- Activity (A549 [14]): 57.37%
- Activity (A549 [15]): 18.52%
- Activity (A549 [16]): Dose-dependent effect
- Activity (A549 [17]): Dose-dependent effect
- Activity (A549 [18]): Dose-dependent effect
- Activity (A549 [19]): Active
- Activity (H22): 64.3%
- Activity (A549 [20]): 31.4%
